Results published in ChEMBL document CHEMBL4393705, “New chalcone-sulfonamide hybrids exhibiting anticancer and antituberculosis activity” (Eur J Med Chem, 2019).

Tests used:
Type in all cases: functional
RPMI-8226 = assay: Anticancer activity against human RPMI8226 cells assessed as increase in cell death at 10 uM after 48 hrs by SRB assay relative to control
Procedure, shortened: (§1)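 NCI-60 single-dose screen at 10 µM in RPMI-1640 with 5% FBS and 2 mM glutamine. Exposure was 48 h at 37°C, 5% CO2, with time-zero plates fixed at dosing. Read-out was TCA fixation and SRB at 515 nm. Growth percent = (Ti−Tz)/Tz×100 where Ti<Tz, so negative values mean net cell loss.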

A498 = assay: Anticancer activity against human A498 cells assessed as cell growth inhibition measured after 48 hrs by SRB assay; conditions: A498, 48 h; for CC50: read-out: LC50 (the source's name)
Procedure, shortened: (§2)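 NCI-60 five-dose screen at 100, 10, 1.0, 0.1 and 0.01 µM final. Cells in RPMI-1640 with 5% FBS and 2 mM glutamine were seeded 24 h ahead at 37°C, 5% CO2. Compound exposure was 48 h, followed by TCA fixation and SRB staining, read at 515 nm. GI50 is the concentration giving 50% lower net protein increase than control, using time-zero plates.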

M14 = assay: Anticancer activity against human M14 cells assessed as increase in cell death at 10 uM after 48 hrs by SRB assay relative to control; procedure, shortened: as §1
OVCAR-4 = assay: Anticancer activity against human OVCAR4 cells assessed as cell growth inhibition measured after 48 hrs by SRB assay; conditions: OVCAR-4, 48 h; procedure, shortened: as §2
SK-OV-3 = assay: Anticancer activity against human SKOV3 cells assessed as cell growth inhibition measured after 48 hrs by SRB assay; conditions: SK-OV-3, 48 h
Procedure, shortened: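 NCI 60-cell screen, five-dose mode at 100, 10, 1.0, 0.1 and 0.01 µM. Cells grown in RPMI-1640 with 5% FBS and 2 mM L-glutamine, seeded and held 24 h at 37°C, 5% CO2, then exposed for 48 h. Fixed with cold TCA (10% final), stained with 0.4% SRB and read at 515 nm. Time-zero plates were used. GI50 is the concentration giving 50% lower net protein increase than control.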

PC-3 = assay: Anticancer activity against human PC3 cells assessed as increase in cell death at 10 uM after 48 hrs by SRB assay relative to control; procedure, shortened: as §1
SF-295 = assay: Anticancer activity against human SF295 cells assessed as cell growth inhibition measured after 48 hrs by SRB assay; conditions: SF-295, 48 h; procedure, shortened: as §2
HOP-92 = assay: Anticancer activity against human HOP92 cells assessed as increase in cell death at 10 uM after 48 hrs by SRB assay relative to control; procedure, shortened: as §1
786-0 = assay: Anticancer activity against human 786-O cells assessed as increase in cell death at 10 uM after 48 hrs by SRB assay relative to control; procedure, shortened: as §1
CAKI-1 = assay: Anticancer activity against human Caki1 cells assessed as cell growth inhibition measured after 48 hrs by SRB assay; conditions: CAKI-1, 48 h; procedure, shortened: as §2
HCT-116 = assay: Anticancer activity against human HCT116 cells assessed as increase in cell death at 10 uM after 48 hrs by SRB assay relative to control; procedure, shortened: as §1
ACHN = assay: Anticancer activity against human ACHN cells assessed as cell growth inhibition measured after 48 hrs by SRB assay; conditions: for CC50: read-out: LC50 (the source's name); procedure, shortened: as §2
U-251 = assay: Anticancer activity against human U251 cells assessed as increase in cell death at 10 uM after 48 hrs by SRB assay relative to control
Procedure, shortened: (§3)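 NCI single-dose screen at 10 µM. Cells in RPMI-1640 with 5% FBS and 2 mM L-glutamine, preincubated 24 h, then exposed 48 h at 37°C, 5% CO2. Protein measured by TCA fixation and SRB staining, absorbance 515 nm. Growth percent is calculated against time-zero and untreated control plates; negative values indicate net cell loss.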

SF-539 = assay: Anticancer activity against human SF539 cells assessed as increase in cell death at 10 uM after 48 hrs by SRB assay relative to control; procedure, shortened: as §3
K562 = assay: Anticancer activity against human K562 cells assessed as tumour cell growth at 10 uM after 48 hrs by SRB assay relative to control
Procedure, shortened: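 NCI 60-line primary screen at a single 10 μM dose in RPMI-1640 with 5% FBS and 2 mM L-glutamine. Cells were preincubated 24 h at 37 °C in 5% CO₂, with time-zero plates fixed with TCA. Compounds (DMSO, diluted in gentamicin medium) were incubated 48 h, then cells TCA-fixed and stained with 0.4% SRB (A515). Growth percent was derived from time-zero, control and treated absorbances.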

COc1ccc(C(=O)/C=C/c2ccc(Cl)cc2)cc1S(N)(=O)=O
Activity (RPMI-8226): 31.74%
GI50 (A498): 10.4 µM
CC50 (A498): 47.1 µM
Activity (M14): 57.32%
GI50 (OVCAR-4): 3.47 µM
LC50 (OVCAR-4): 40.4 µM
GI50 (SK-OV-3): 5.96 µM
LC50 (concentration killing 50% of cells relative to time zero) (SK-OV-3): 43.1 µM
Activity (PC-3): 55.63%
GI50 (SF-295): 3040 nM
LC50 (SF-295): 31.9 µM
Activity (HOP-92): 26.57%
Activity (786-0): 30.67%
GI50 (CAKI-1): 2.72 µM
LC50 (CAKI-1): 32.5 µM
Activity (HCT-116): 78.33%
GI50 (ACHN): 1940 nM
CC50 (ACHN): 8.75 µM

COc1ccc(C(=O)/C=C/c2ccc(Cl)cc2)cc1S(=O)(=O)Nc1c(N)nc(SC)[nH]c1=O
GI50 (A498): 10.6 µM
CC50 (A498): 47.6 µM
Activity (U-251): 4.2%
GI50 (OVCAR-4): 4.5 µM
LC50 (OVCAR-4): 43.6 µM
GI50 (SK-OV-3): 3.65 µM
LC50 (concentration killing 50% of cells relative to time zero) (SK-OV-3): 36.6 µM
Activity (SF-539): 5.49%
GI50 (SF-295): 2720 nM
LC50 (SF-295): 34.7 µM
Activity (K562): 3.84%
GI50 (CAKI-1): 3.83 µM
LC50 (CAKI-1): 79.5 µM
GI50 (ACHN): 3230 nM
CC50 (ACHN): 36.5 µM
